Experimental data published in PMC9780517 (Experimental and Therapeutic Medicine, 2022).
“Also recorded” adds a separate entry of the source.

Key:
hiPSC-CMs [1] = assay: Field potential; assay type: cell-based, human; settings: for FPDc prolongation (in words): concentration relative to ETPC
hiPSC-CMs [2] = assay: Myocardial cell activity; assay type: cell-based, human; settings: for Effect on Ampl (cell activity / cell viability) / Effect on BPM (beats per minute): concentration relative to ETPC
In short: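 Human iPSC-derived cardiomyocytes (mostly ventricular; four batches) were grown 14-21 days on fibronectin-coated impedance/field-potential sensor plates at 37°C, 5% CO2. The medium was changed on dosing day, and test compound was added 3-4 h later, with 0.1% DMSO as control. Reads were taken every 30 min for 2 h, then every 2 h for >24 h. There were 3-4 concentrations, triplicate wells each. Ampl and BPM were normalized to pre-dose values.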

[3] = ref 21 (Blinova et al); cited from earlier work

SMILES | Arrhythmia-like waveforms (in words) (hiPSC-CMs [1]) | Effect on Ampl (cell activity / cell viability) (hiPSC-CMs [2]) | Effect on BPM (beats per minute) (hiPSC-CMs [2]) | also measured
CN1CCN(C2=Nc3cc(Cl)ccc3Nc3ccccc32)CC1 [Clozapine] | caused arrhythmia-like waveforms | – | – | Concentration at which FPDc prolongation was observed (hiPSC-CMs [1]): 42 % of the ETPC
CC(C)(C)c1ccc(C(O)CCCN2CCC(C(O)(c3ccccc3)c3ccccc3)CC2)cc1 (stereo not drawn) [Terfenadine] | – | decreased the activity of cardiomyocytes at a concentration higher than ETPC | decrease BPM | –
CN(CCOc1ccc(NS(C)(=O)=O)cc1)CCc1ccc(NS(C)(=O)=O)cc1 [Dofetilide] | no arrhythmia-like events were observed; also recorded: No arrhythmia-like waveforms were observed | – | – | Beating of the cells at the maximum concentration (hiPSC-CMs [2]; 0.3 µm (150 times of the ETPC)): cells stopped beating; Concentration at which arrhythmia-like waveforms were observed (hiPSC-CMs [1]): > 150 times of the ETPC; FPDc prolongation (in words) (hiPSC-CMs [1]): FPDc prolongation at concentrations higher than ETPC
CC/C(=C(\c1ccccc1)c1ccc(OCCN(C)C)cc1)c1ccccc1 [Tamoxifen] | – | decreased the activity of cardiomyocytes at a concentration higher than ETPC | BPM was decreased | Concentration at which arrhythmia-like waveforms were observed (hiPSC-CMs [1]): 142.9 times of the ETPC
C=C[C@H]1C[N@@]2CC[C@H]1C[C@@H]2[C@@H](O)c1ccnc2ccc(OC)cc12 [Quinidine] | induce arrhythmia-like waveforms | decreased cell activity at concentrations less than ETPC | BPM decrease at concentrations less than ETPC | FPDc prolongation (in words) (hiPSC-CMs [1]): FPDc prolongation at concentrations lower than ETPC
COc1ccc(CCN(C)CCCC(C#N)(c2ccc(OC)c(OC)c2)C(C)C)cc1OC (stereo not drawn) [Verapamil] | – | decreased the activity of cardiomyocytes at a concentration higher than ETPC | – | –
O=c1[nH]c2ccccc2n1CCCN1CCC(n2c(=O)[nH]c3cc(Cl)ccc32)CC1 [Domperidone] | caused arrhythmia-like waveforms | – | – | –
COc1c(N2C[C@@H]3CCCN[C@@H]3C2)c(F)cc2c(=O)c(C(=O)O)cn(C3CC3)c12 [Moxifloxacin] | – | – | decreased BPM at a concentration greater than ETPC | –
CCC(=O)C(CC(C)N(C)C)(c1ccccc1)c1ccccc1 (stereo not drawn) [Methadone] | – | decreased the cell activity of cardiomyocytes at concentrations greater than ETPC | decreased BPM at a concentration greater than ETPC | –
CC(C)N(CCC(C(N)=O)(c1ccccc1)c1ccccn1)C(C)C (stereo not drawn) [Disopyramide] | induce arrhythmia-like waveforms | decreased cell activity at concentrations less than ETPC | – | FPDc prolongation (in words) (hiPSC-CMs [1]): FPDc prolongation at concentrations lower than ETPC
COc1cc(N)c(Cl)cc1C(=O)NC1CCN(CCCOc2ccc(F)cc2)CC1OC (stereo not drawn) [Cisapride] | – | decreased the activity of cardiomyocytes at a concentration higher than ETPC | decrease BPM | –
COc1cc2c(Nc3ccc(Br)cc3F)ncnc2cc1OCC1CCN(C)CC1 [Vandetanib] | induce arrhythmia-like waveforms | – | BPM decrease at concentrations less than ETPC | FPDc prolongation (in words) (hiPSC-CMs [1]): FPDc prolongation at concentrations higher than ETPC
COc1ccc(CCN2CCC(Nc3nc4ccccc4n3Cc3ccc(F)cc3)CC2)cc1 [Astemizole] | caused arrhythmia-like waveforms | decreased the activity of cardiomyocytes at a concentration higher than ETPC | decrease BPM | –
CC(C)NCC(O)c1ccc(NS(C)(=O)=O)cc1 (stereo not drawn) [Sotalol] | induce arrhythmia-like waveforms | – | BPM decrease at concentrations less than ETPC | FPDc prolongation (in words) (hiPSC-CMs [1]): FPDc prolongation at concentrations lower than ETPC
O=C(NCC1CCCCN1)c1cc(OCC(F)(F)F)ccc1OCC(F)(F)F (stereo not drawn) [Flecainide] | – | – | – | Concentration at which arrhythmia-like waveforms were observed (hiPSC-CMs [1]): 1.33 times of the ETPC
COc1ccccc1OCC(O)CN1CCN(CC(=O)Nc2c(C)cccc2C)CC1 (stereo not drawn) [Ranolazine] | – | – | – | Concentration at which FPDc prolongation was observed (hiPSC-CMs [1]): 51 % of the ETPC; Concentration at which arrhythmia-like waveforms were observed (hiPSC-CMs [1]): 15.4 times of the ETPC
CN1CCN(CCCCN2C(=O)CN(/N=C/c3ccc(-c4ccc(Cl)cc4)o3)C2=O)CC1 [Azimilide] | induce arrhythmia-like waveforms | – | – | FPDc prolongation (in words) (hiPSC-CMs [1]): FPDc prolongation at concentrations lower than ETPC
CC[C@H]1OC(=O)[C@H](C)[C@@H](O[C@H]2C[C@@](C)(OC)[C@@H](O)[C@H](C)O2)[C@H](C)[C@@H](O[C@@H]2O[C@H](C)C[C@H](N(C)C)[C@H]2O)[C@](C)(OC)C[C@@H](C)C(=O)[C@H](C)[C@@H](O)[C@]1(C)O [Clarithromycin] | – | decreased the activity of cardiomyocytes at a concentration higher than ETPC | decrease BPM | FPDc prolongation (in words) (hiPSC-CMs [1]): no FPDc prolongation was observed; also recorded: FPDc showed shortening; FPDc prolongation at the highest concentration (hiPSC-CMs [1]; highest concentration of 100 µM, repeated in triplicate): no FPDc prolongation was observed
CN(C)CCCN1c2ccccc2Sc2ccc(Cl)cc21 [Chlorpromazine] | – | decreased the activity of cardiomyocytes at a concentration higher than ETPC | decrease BPM | Predicted risk, LR model of Blinova et al [3]: low-risk
CCOC(=O)N1CCC(=C2c3ccc(Cl)cc3CCc3cccnc32)CC1 [Loratadine] | – | decreased the activity of cardiomyocytes at a concentration higher than ETPC | – | –
Cc1nccn1CC1CCc2c(c3ccccc3n2C)C1=O (stereo not drawn) [Ondansetron] | caused arrhythmia-like waveforms | decreased the activity of cardiomyocytes at a concentration higher than ETPC | decrease BPM | Concentration at which arrhythmia-like waveforms were observed (hiPSC-CMs [1]): 81 % of the ETPC
NC(=O)c1cccnc1 [Nicotinamide] | – | decreased the cell activity of cardiomyocytes at concentrations greater than ETPC | decreased BPM | –
Cc1cccc(C)c1OCC(C)N (stereo not drawn) [Mexiletine] | – | decreased the activity of cardiomyocytes at a concentration higher than ETPC | BPM was decreased | Concentration at which FPDc prolongation was observed (hiPSC-CMs [1]): 1.2 times of the ETPC
O=c1[nH]c2ccccc2n1C1CCN(CCCC(c2ccc(F)cc2)c2ccc(F)cc2)CC1 [Pimozide] | caused arrhythmia-like waveforms | decreased the activity of cardiomyocytes at a concentration higher than ETPC | decrease BPM | –
CCOC(=O)C1=C(C)NC(C)=C(C(=O)OC)C1c1cccc([N+](=O)[O-])c1 (stereo not drawn) [Nitrendipine] | – | decreased the activity of cardiomyocytes at a concentration higher than ETPC | – | Concentration at which arrhythmia-like waveforms were observed (hiPSC-CMs [1]): 331.1 times of the ETPC
O=C(CCCN1CC=C(n2c(=O)[nH]c3ccccc32)CC1)c1ccc(F)cc1 [Droperidol] | caused arrhythmia-like waveforms | decreased the activity of cardiomyocytes at a concentration higher than ETPC | decrease BPM | –
COC(=O)C1=C(C)NC(C)=C(C(=O)OC)C1c1ccccc1[N+](=O)[O-] [Nifedipine] | – | decreased the activity of cardiomyocytes at a concentration higher than ETPC | – | –
COc1ccc([C@@H]2Sc3ccccc3N(CCN(C)C)C(=O)[C@@H]2OC(C)=O)cc1 [Diltiazem] | – | decreased the activity of cardiomyocytes at a concentration higher than ETPC | BPM was decreased | –
COCCc1ccc(OCC(O)CNC(C)C)cc1 (stereo not drawn) [Metoprolol] | – | decreased the activity of cardiomyocytes at a concentration higher than ETPC | BPM was decreased | Concentration at which FPDc prolongation was observed (hiPSC-CMs [1]): 6 % of the ETPC
CCCCCCCN(CC)CCCC(O)c1ccc(NS(C)(=O)=O)cc1 (stereo not drawn) [Ibutilide] | induce arrhythmia-like waveforms | decreased cell activity at concentrations less than ETPC | BPM decrease at concentrations less than ETPC | Concentration at which arrhythmia-like waveforms were observed (hiPSC-CMs [1]): 10 % of the ETPC; FPDc prolongation (in words) (hiPSC-CMs [1]): FPDc prolongation at concentrations lower than ETPC
